# Bioassay records (PubChem BioAssay)
# MRP resist rev: reverses drug resistance mediated by MRP. H69AR cells + 2 uM doxorubicin, CellTiter-Glo, 72 h. differential viability (reversal), % at 10 µM. AID 602. 85,000 tested, 0.04% active;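 active = viability drop by adding the cancer drug above about 55%, with treated viability meeting a 40% cutoff, limit read from the data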;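 also: viability without doxorubicin minus viability with 2 µM doxorubicin for each compound; larger differential means the compound sensitizes cells more to doxorubicin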
# Phagocytosis inh: inhibitors of macrophage phagocytosis. 110,000 tested, 0.07% active. inhibition, % at 5 µM. J774A.1 macrophage IgG-bead phagocytosis, imaging;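 active = inhibition above the mean of the plate negative controls plus 5 SD, cut at about 13% in these data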;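 also: phagocytic index as fraction of beads internalized from green versus red external bead signal; plate controls were DMSO negative control for no effect and cytochalasin-D positive control for full effect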
# BB579 growth dn: chemicals that inhibit yeast BB579 growth in restrictive medium (lifespan-shortening candidates). S. cerevisiae BB579 growth, OD615, 48 h. inhibition, % at 10 µM. 140,000 tested, 0.51% active;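 active = inhibition above a set limit, 3 SD over the mean compound inhibition, cut at about 44% in these data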
#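 Detection: OD615 turbidity measurement; Material: Saccharomyces cerevisiae DeaD strain BB579, replicative lifespan model yeast; Timing: 48 h exposure, 30 °C; Doses: single 10 µM dose; Medium: CSMM-D restrictive synthetic medium containing dextrose (glucose); Controls: amphotericin B at 10 µg/mL as positive control.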
# sdo1 growth: compounds rescuing growth of sdo1-depleted yeast, bone marrow failure model; S. cerevisiae sdo1-depleted JHY4D growth rescue, OD600 30 h; hits give high values; pdr5 snq2 efflux-pump mutant strain; z-score at 10 µM; 140,000 tested, 0.21% active; AID 817;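 active = z-score above 3 at both the 24 hr and the 30 hr optical density reads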;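 also: z-score against mean and SD of all compound wells on the same plate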
# MRP1 act: activates MRP-1 | H69AR cells + doxorubicin, viability rescue, CellTiter-Glo | viability increase, % at 10 µM | 140,000 tested, 0.61% active | AID 799;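 active = viability gain under doxorubicin at or above a set limit, the compound median plus 3 SD, cut at about 4.7% in these data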;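 also: MRP-1 overexpressing cells given doxorubicin 25 µM after compound pretreatment; 18-22 h compound pretreatment then 72 h with doxorubicin before readout; 0% = doxorubicin-only wells and 100% = vehicle-treated cells without doxorubicin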
# Yeast lifespan up: extends the lifespan of yeast | 130,000 tested, 0.68% active | inhibition of the nicotinamide effect, % at 10 µM | S. cerevisiae growth with nicotinamide, OD615; deaD strain in restrictive glucose medium | AID 775;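 active = inhibition above a set limit, placed 3 SD over the median of all compounds, cut at about 26% in these data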;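 also: 0% = nicotinamide-treated wells and 100% = cells grown without nicotinamide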
#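 assay system = DeaD-strain S. cerevisiae | measured by = absorbance at 615 nm | probe or stimulus = nicotinamide 1.5 mM | buffer or medium = CSMM-D glucose medium, restrictive | times = 48 h at 30 °C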
# SDO1 rescue DR: confirmation of growth rescue in SDO1-depleted yeast, bone marrow failure. shares compounds with sdo1 growth. S. cerevisiae JHY4D (SDO1-depleted) growth rescue, OD600, 30 h; hits give high values; efflux-deficient strain, SNQ2 and PDR5 mutated. OD recovery (no concentration beside the values). 440 tested, 44% active. AID 949;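 active = yeast growth recovered at 30 hours, either rising with dose fitted slope above 0.001 or with average optical density gain above 0.07, some results past the limit were not filed as active; inactive = growth falling with dose or no effect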;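 also: gain in OD600 from 0 h to 30 h averaged across all seven doses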
# Starred values were filed as active, the others as inactive; . = no result given; ! = not confirmed by another sample; [ ] = remark or other dose. Shown are actives, neighbours in structure and some others; about 2.1% of the full set was active somewhere.
SMILES,MRP resist rev,Phagocytosis inh,BB579 growth dn,sdo1 growth,MRP1 act,Yeast lifespan up,SDO1 rescue DR
O=C1C(Cl)=C(NCC2CCCO2)C(=O)N1C1CCCCC1 (configuration not stated),-7,.,-47,-0.56,-1,0,.
O=c1c2c(-c3ccccc3)csc2nc2n1CCC2,9,.,-15,1.4,-1,-17,.
N=C1CCCN1CC(=O)c1ccc(Br)cc1,.,-2,-27,0.21,1,1,.
CCOC(=O)c1sc(/N=C/c2c(O)ccc3ccccc23)cc1C,.,-8,-30,-0.26,-2,12,.
Cc1cc(C(=O)CN2C(=O)CCC2=O)c(C)n1Cc1ccccc1,-18,0,-36,0.12,-1,-11,.
CN=c1scc(-c2cccs2)n1/N=C/c1ccc(O)c(O)c1O,.,2,-19,0.33,-5,-6,.
CCN(CC)S(=O)(=O)c1cc(C(=O)Nc2cccnc2)ccc1Cl,.,0,-23,3.3*,0,-6,0.093*
CCN(CC)S(=O)(=O)c1ccc(-c2nnc(SCC(=O)Nc3ccc(OC)c(OC)c3)o2)cc1,-2,-2,-15,2.8,0,-15,0.064
CCOC(=O)C1CCCN(C(=O)Cc2ccc(C)cc2)C1 (configuration not stated),13,-1,-91,2.2,-1,-4,0.12
Cc1ccc(CC2C(=O)N(c3ncccn3)C(=O)C2C)cc1 (configuration not stated),-9,0,-5,1.8,2,-2,.
O=C1CCCN1CCC1CCN(C(=S)Nc2ccc(F)cc2)CC1,2,0,-31,-0.48,-2,2,.
CCCC(=O)Nc1ccc(C(=O)NNC(=S)NC(=O)c2cccs2)cc1,.,.,-33,-0.03,-5,62,.
CC(C)CSC1=NSC2=NC(=O)/C(=C\c3cccs3)C(=N)N12,.,-3,-45,0.22,4,12,.
COC(=O)c1ccc(-c2nn(C)c(=O)c3ccccc23)cc1,5,0,7,8.5*,-1,-10,0.076*
C=CCNc1nc(SCC=C)nc2ccsc12,.,.,-42,-0.47,-4,-25,.
COc1ccc(CN2C(=O)c3ccccc3C2C(=O)NCC2CCCO2)c(OC)c1 (configuration not stated),12,0,-21,0.12,-2,-5,.
CC(C)Cc1nnc(NC(=O)c2ccc([N+](=O)[O-])cc2)s1,.,.,-41,-0.28,-3,-24,.
CC(=O)N(C1=C(O)c2ccccc2C(=O)C1=O)C1CCCCC1,.,.,-33,3.1*[12.9 µM],-2,-12,0.074*
CNC(=O)c1c(NC(=O)c2nc3ccccc3s2)sc2c1CCC2,-4,.,-22,-0.25,-3,-7,0.038
CCCCCOC(=O)CC(C(=O)OCCCCC)N1CCCCC1 (configuration not stated),16,.,-22,0.75,0,.,.
Cc1cc2cc3c(cc2nc1SCC(=O)OC(C)C)OCCO3,.,0,5,3.1*,-4,-23,0.042
CC(C)c1ccc(/C=N/NC(=O)c2c(Cl)cnn2C)cc1,.,-2,-13,5.1*,1,-6,0.091*
COc1ccc(NC(=O)CSc2nc(N3CCCCC3)nc(N3CCCCC3)n2)cc1,15,.,-48,1.1,-3,-18,0.084*
O=C(c1cn(-c2ccccc2)nc1-c1cccs1)N(CCO)Cc1ccccc1,4,.,-3,-1.9,-5,-10,.
Cc1cc(NC(=O)CSc2nc3c(c(-c4cccnc4)c2C#N)CCC3)no1,1,0,-45,0.09,-1,-11,0.069
SMILES,MRP resist rev,Phagocytosis inh,BB579 growth dn,sdo1 growth,MRP1 act,Yeast lifespan up,SDO1 rescue DR
CCCCCn1c(CN2CCN(C)CC2)nc2c1c(=O)n(C)c(=O)n2C,2,0,16,1.2,-2,-7,.
O=C(COC(=O)c1ccc(N2CCOCC2)c([N+](=O)[O-])c1)Nc1ccc2c(c1)OCO2,.,-6,-21,0.59,-2,-1,.
Cc1cc(C)c(-c2c(O)c3c(n(C)c2=O)CC(C)(C)CC3=O)c(C)c1,.,-3,-10,10*,-1,5,0.08*
Cc1cc(C)n(C2CCCCC2OC(=O)c2ccccc2)n1 (configuration not stated),3,-1,-13,-1.5,-2,0,.
O=C(CN1CCN(c2cccc(Cl)c2)CC1)Nc1ccc([N+](=O)[O-])cc1C(=O)Nc1ccccc1F,.,-9,-32,14*,-3,1,0.033
COc1ccc(OC)c(N=c2oc3cc(O)ccc3cc2C(N)=O)c1,-7,-2,-44,0.23,-6,10,.
CCOc1ccc(CCNC(=O)C2CCN(C(=O)N(C)C)CC2)cc1OCC,4,0,-46,2,-1,-16,0.055
COC(=O)c1[nH]c2c(c1C)C(=O)CCC2,-1,.,-37,0.18,-1,-10,.
O=C(Nc1ccccn1)c1nc(-c2ccccc2)n(-c2ccccc2)n1,.,2,-29,-1,-2,4,.
CCOc1c(C)cc2[nH]c(CCC(=O)O)nc2c1C,-28,.,-19,-0.9,-2,0,.
COC(=O)c1cc(OC)c(OC)cc1NC(=S)N1CCN(C)CC1,.,1,-48,3.1*!,-3,16,0.05
O=C(CSc1ncn[nH]1)c1ccc2c(c1)OCCO2,3,-2,-34,0.8,0,-11,.
COc1ccc(/C=C2\N=C(c3c(-c4ccccc4)noc3C)OC2=O)cc1OC,.,.,-46,-0.31,0,-13,.
Cc1ccc(-c2noc(CCC(=O)NCCN3CCOCC3)n2)cc1,8,4,-28,2.4,-2,-7,0.074*
CCCCCCCC(=O)NC(Nc1ccc(S(N)(=O)=O)cc1)C(Cl)(Cl)Cl (configuration not stated),.,.,-2,3.1*,-1,-16,0.1*
CCOC(=O)c1sc2nc3c(SCC(=O)O)cc(C(=O)c4cc(F)ccc4O)cn3c(=O)c2c1C,.,-3,-9,3.1*,1,5,0.069
Cc1ccc(N=c2ssnc2Cl)cc1,-5,2,20,-1.4,-2,-7,.
CC1=NN(c2ccc(C)c(C)c2)C(=O)C1C(c1cccc(O)c1)C1C(=O)N(c2ccc(C)c(C)c2)N=C1C (configuration not stated),.,.,-37,1.5,-4,6,.
CC1=C(C)CC(C(=O)NCc2ccc3c(c2)OCO3)C(C(=O)O)C1 (configuration not stated),-28,0,-27,2.3,-1,4,0.075*
O=C(CC12CC3CC(CC(C3)C1)C2)NCC(=O)N1CCCC1,3,1,-38,4*,-1,-15,0.054
O=C(Cn1cnc2c(nnn2Cc2ccccc2)c1=O)N1CCN(c2ccccc2)CC1,9,-2,22,1.4,1,-9,.
